A selection: hits, their analogues and other compounds. The true share with any hit is near 2%.
TROY signal inh: inhibitors of TROY-driven NF-kB signaling, primary screen, Q293 LMP1-TROYcd cells, NF-kB luciferase, uHTS. Q293 LMP1-TROYcd NF-kB luciferase reporter, 4 h. inhibition, % at 10 µM. 360,000 tested, 0.98% active;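 active = compounds whose plate-normalised and pattern-corrected inhibition of the luciferase reporter signal at the single screening dose is 50% or more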
CaV13 ICDI inh: Disruptors of the CACNA1D IQ motif to Ca2+-dependent inactivation inhibitor domain association, primary screening, Förster resonance energy transfer in intact living …. HEK cells, CFP/YFP FRET ICDI-IQ, plate reader, 10 min; percent FRET-ratio fall versus neutral wells. inhibition, % at 12.3 µM. 340,000 tested, 0.098% active. AID 743397;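 active = mean replicate inhibition of at least 30% and at least 1% of replicates passing that level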
TWEAK Fn14 block: inhibitors of TWEAK-Fn14 signaling, primary screen, luciferase reporter cells, uHTS | TWEAK-stimulated Fn14 reporter cells, luciferase luminescence, 8 h | inhibition, % at 10 µM | 360,000 tested, 2% active | AID 1159606, 2016; in the data active = inhibition above about 50%
LGR2 inh: inhibitors of bursicon-induced LGR2 CRE-luciferase signal, primary screen, cell-based, HEK293, CRE-luciferase reporter, bursicon stimulation; Drosophila bursicon receptor LGR2 (rickets); 380,000 tested, 0.35% active; inhibition, % at 9.99 µM; bursicon-stimulated, 4 h;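 active = drop in luminescence signal, shown as inhibition above about 50% in the replicate tests, limit read from the data, passing the limit was not always enough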;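 also: agonist challenge used bursicon conditioned medium at about half maximal strength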
XiGFP reactiv: activators of inactive X chromosome reactivation, primary screen, imaging, XiGFP fibroblasts, GFP high-content imaging, set 2. 360,000 tested, 0.055% active. activation, % at 7.58 µM. AID 743238, 2013. XiGFP mouse fibroblasts, % GFP-positive cells imaging, 3 d; cells co-treated with 5-aza-dC sensitizer; scaled so ellipticine positive control = 100%;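 active = mean normalized replicate activation at least 10% and every replicate at or above 10%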
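Assay system – SV40-immortalized XiGFP fibroblast cells, line 68-5-11 · Buffer or medium – DMEM supplemented with 5-aza-dC as sensitizing agent · Dosing – one concentration, pinned · Benchmarks – positive control ellipticine, 6 µM final · Times – 3 days compound exposure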
Numbers stand for hits; – = inactive; · = not tested or not shown.

SMILES	TROY signal inh	CaV13 ICDI inh	TWEAK Fn14 block	LGR2 inh	XiGFP reactiv
C[C@H](CO)N1C[C@H](C)[C@H](CN(C)Cc2cccnc2)Oc2cc(C#CC3CC3)ccc2S1(=O)=O	·	·	·	–	–
Oc1ccc(Cl)cc1N=Nc1ccccc1	–	–	–	–	–
CCCNC(=O)C[C@@H]1C[C@H]2c3cc(NC(=O)Nc4ccccc4F)ccc3O[C@H]2[C@@H](CO)O1	·	·	·	–	–
Cc1ccc(S(=O)(=O)N2[C@@H](c3ccc(Br)cc3)C(C(=O)O)=CC[C@H]2c2ccc(Cl)c(Cl)c2)cc1	62	–	–	–	–
O=C(Nc1ccc(OC(F)(F)F)cc1)Nc1cccnc1	–	–	–	–	–
c1ccc(-c2nc3ccccc3[nH]2)nc1	–	–	–	–	–
COc1cccc(C(=O)Nc2ccc3c(c2)C(=O)N(C)C[C@@H](OC)[C@@H](C)CN[C@H](C)CO3)c1	·	·	·	–	–
Cc1ccc(C(=O)Cn2cnc3ccccc3c2=O)cc1	54	–	–	·	·
Cc1nc(Nc2nc3ccccc3o2)nc2c1CCC2	–	–	91	·	·
O=C1CCCC2=C1C1(CCCCC1)N=C(Nc1nc3ccccc3o1)N2	–	–	74.6	·	·
Cc1ccsc1C(=O)OCC(=O)NC1CCCC1	–	–	–	–	–
O=C1c2ccccc2C(=O)C1c1ccc(Cl)cc1	–	–	–	–	–
Cc1cc(C)nc(SCCC(=O)Nc2ccccc2C)n1	–	·	106	·	·
CC(C)C[C@@H](CN1CCCC1CN1C(=S)NC[C@@H]1Cc1ccc(O)cc1)N1C[C@H](Cc2ccc(O)cc2)N(CCc2ccccc2)C1=S (some centres not stated)	–	–	64.6	–	–
O=C(O)c1ccc(-c2noc(-c3ccccc3F)n2)cc1	–	–	52	–	–
Cc1ccc(-c2nc(NC(=O)c3nn(C)cc3[N+](=O)[O-])sc2C)cc1	–	–	59	–	·
COc1ccc(-n2ncc3c(SCC(=O)OC(C)C)ncnc32)cc1	–	–	–	–	–
CN1CCN(C(=O)C[C@H]2CC[C@H](NS(=O)(=O)c3cccc(F)c3)[C@@H](CO)O2)CC1	·	·	·	–	–
COc1cc(C(=O)NCCOc2cc(C)ccc2C(C)C)cc(OC)c1OC	–	–	62	–	–
COc1ccc(CN(C)C[C@H]2OCCCC[C@@H](C)Oc3ccc(NC(=O)NC4CCCCC4)cc3C(=O)N([C@@H](C)CO)C[C@H]2C)cc1	·	·	·	–	–
Cc1ccc(Nc2nc(Nc3ccc(C)cc3)nc(SC3=NCCS3)n2)cc1	–	·	–	·	·
COc1ccc(/C=N/Nc2nccnc2Cl)cc1	–	·	59.9	·	·
Cc1onc(-c2ccccc2)c1C(=O)OCC(=O)Nc1ccc2c(c1)OCO2	–	–	–	·	·
Cc1ccnc(NC(=O)c2sc3ccccc3c2Cl)c1	54	–	75	87	–
Cc1ccc(S(=O)(=O)N(C)C[C@@H]2Oc3ccc(NC(=O)Nc4c(C)noc4C)cc3CC(=O)N([C@@H](C)CO)C[C@H]2C)cc1	·	·	·	–	–
SMILES	TROY signal inh	CaV13 ICDI inh	TWEAK Fn14 block	LGR2 inh	XiGFP reactiv
Cc1cc(C(=O)OCC(N)=O)c(C)n1-c1ccccc1	–	–	–	–	–
COc1ccc2c3c(n(C)c2c1)[C@@H](CO)N(Cc1ccccc1)CC31CCN(C(=O)Nc2cccc(F)c2)CC1	·	·	·	–	–
CCOC(=O)C1=C(c2ccccc2)NC(SCC(=O)Nc2ccccc2C)=C(C#N)C1c1ccco1 (configuration not stated)	–	–	51.4	·	·
COc1ccc(C(C)(C)C)cc1NC(=O)CCNC(=O)c1ccco1	–	–	91.4	–	–
CC(C)Cn1c(N)c(C(=O)COC(=O)CC23CC4CC(CC(C4)C2)C3)c(=O)n(C)c1=O	59.3	·	72.9	·	·
CC(C)c1ccc(S(=O)(=O)c2cc3cc(Br)ccc3oc2=O)cc1	–	–	54	–	–
Oc1ccc(Cl)c2cccnc12	–	–	–	–	–
COc1cccc(C(=O)Nc2ccc3c(c2)C(=O)N(C)C[C@H](OC)[C@H](C)CN(C)[C@@H](C)CO3)c1	·	·	·	–	–
O=C1OC(c2ccccc2)(c2ccc3cc(O)ccc3c2)c2ccccc21 (configuration not stated)	–	–	60	·	–
COc1cc(C(C)=O)ccc1OCC(O)CN1CCN(c2ccccn2)CC1 (configuration not stated)	–	–	108	–	–
O=C(CCn1cccn1)Nc1ccc2c(c1)OCCO2	61.5	–	78.3	–	–
COCCNC(=O)c1ccccc1NC(=O)CN(c1ccc2c(c1)OCO2)S(C)(=O)=O	–	–	–	·	·
O=S(=O)(c1ccc(Cl)c(NC(=S)N/N=C/c2ccc(O)cc2)c1)N1CCOCC1	–	–	58	–	·
Oc1ccccc1-c1cc(-c2cccc(F)c2)n[nH]1	–	–	–	·	·
CCCNC(=O)N[C@H]1C=C[C@H](CC(=O)NC2CCCCC2)O[C@H]1CO	·	·	·	–	–
O=C(O)c1ccc(-c2ccc(/C=C3\NC(=O)N(Cc4ccc(Cl)cc4)C3=O)o2)cc1	–	47.9	–	–	–
Cc1ccc(S(=O)(=O)N[C@H]2CC[C@H](CC(=O)NCCCN(C)C)O[C@@H]2CO)cc1	·	·	·	–	–
CCOC(=O)C(=Cc1ccc(-n2cncn2)cc1)C(=O)OCC	62.7	–	100.7	65.0	–
Cc1ccc(C(=O)NCCn2cc(SCC(=O)Nc3cc(C)on3)c3ccccc32)cc1	73	–	84	–	–
CC(C)N1CCc2c(sc(NC(=O)c3ccco3)c2C(N)=O)C1	–	·	–	–	–
Cc1cc(C(=O)COC(=O)c2ccc(O)cc2O)c(C)n1-c1ccccc1	83	–	77	·	–
COc1ccccc1-c1noc(-c2cccs2)n1	–	–	–	–	·
